B1: tRNA (parent)
chain: GUUCCGUUGGCGUAAUGGUAACGCGUCUCCCUCCUAAGGAGAAGACUGCGGGUUCGAGUCCCGUACGGAACG

This sample holds only a part of the variants without activity. Some results are limits rather than exact numbers.

Variants of B1 are the subject of this series. Nature of the series: yeast fitness relative to wild type (ratio to wild type); higher = fitter; tRNA-Arg(CCU), competitive growth, 37 C, YPD. Summed up:
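Gene amplicons from the start population and from each of six end populations were read by 100-nucleotide paired-end sequencing. Those end populations came from pooled Saccharomyces cerevisiae strains carrying tRNA-Arg(CCU) gene variants at the native locus, competed in YPD at 37°C for 24 hours. Fitness relative to wild type was worked out from changes in genotype frequencies. Genotypes needed ≥ 100 starting reads, and estimates < 0.5 were set to 0.5.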
On to GUUCCGUUGGCGUAACGGUAACGCGUCUCCCUCCUUAGGAGAACACUGCGGGUUCGAGUCCCGUCCGGAACG [U16C A36U G44C A65C], for which the yeast fitness is not above 0.5.

As to GUUCCGUUGGCGUAACGGUACCGCGUCUCCCUCCUAAGGACACGACUGCGGGUUCGAGUCCCGUAGGGAUCG [U16C A21C G41C A43C C66G A70U], the yeast fitness is not above 0.5.

For the variant GUUCCGUUGGCGUAACGGUAGCGCGUCUCCCUCCUAAGGAGAAGACUGCGGGUUCGAGUCCCGUACGGACCG [U16C A21G A70C], the yeast fitness was 0.725.

GUUCCGUUGGCGUAACGGUUACGCCUCUCCCUCCUAAGGAGAAGACUGCGGGUUCGAGUCCCGUACGGAACG [U16C A20U G25C]: the yeast fitness is not above 0.5.

Consider GUUCCGUUGGCGUAACGGUAACGCGUCUCCCUCCUAAGGUGAAGACUGCGGGUUCGCGUCCCGUACGGAACG [U16C A40U A57C], for which the yeast fitness is not above 0.5.

Take GUUCCGUUGGCGUAACGGUUACGCCUCUCCCUCCUAAGGAGAAGACUGCGGGUUCGAGUACCGUACGGAACG [U16C A20U G25C C60A]: the yeast fitness is not above 0.5.

For GUUCCGUUGGCGUAAAGGUAACGCGUCACCCUCCUAAGGAGAAGACUGCGGGUUCGAGUGACAUACGGAACG [U16A U28A C60G C61A G63A], the yeast fitness is not above 0.5.

Regarding GUUCCGUUGGCGUAACGGUAACGCGUCUCCCUCCUACGGAGAAGACUGCGGGUUCGAGUCCCGUACAGAACG [U16C A37C G67A], the yeast fitness turned out to be 0.553.

In the case of GUUCCGUUGGCGUAAAGGUAACGCGUCCCCCUCCUAACAAGAAGACUGCGGGUUCGAGUCCCGUACGGAACG [U16A U28C G38C G39A], the yeast fitness was not above 0.5.

Take GUUCCGUUGGCGUAACGGUACCGCGUCUCCCUCCUAAGGAAAAGACUGCGGGUUCAAGUCCCGUACGGAACG [U16C A21C G41A G56A]: the yeast fitness is not above 0.5.

As for GUUCCGUUGGCGUAAAGGUAACGCGUCUCCCUCCUAAGGAGAAGACUGCGGGUCGGAGUCCCGUACGGAACG [U16A U54C C55G], the yeast fitness is not above 0.5.

As to GUUCCGUUGGCGUAAAGGUAACGCGUCACCCUCCUAAGGAGAAGACUGCGGGUUCGAGUCCUGUACGGAACG [U16A U28A C62U], the yeast fitness is not above 0.5.

As for GUUCCGUUGGCGUAAAGGUAACGCGUCACCCUCCUAAGGAGAAGACUGCGGGUUCGAGUCCCGCACGGAACG [U16A U28A U64C], the yeast fitness worked out at 0.568.

Turning to GUUCCGUUGGCGUAACGGUAACGCGUCUCCCUCCUAAGGUGAAGACUGCGGGUUCGAGUCCCGUCCGGAACG [U16C A40U A65C], the yeast fitness was 0.626.

As for GUUCCGUUGGCGUAAAGGUAACGCGUCUCCCUCCCAAGGAGAAGGCUGCGGGUUCCAGUCCCCUACGGAACG [U16A U35C A45G G56C G63C], the yeast fitness was not above 0.5.

Turning to GUUCCGUUGGCGUAAAGGUAACGCGUCUCCCUCCUAAGGAGAAGACCGCGGGUUCGAGUCCCGUUCGGAACG [U16A U47C A65U], the yeast fitness was 0.727.

Consider GUUCCGUUGGCGUAACGGUAACGCGUCUCCCUCCUGAGGAGAAGACUGCAGGUUCGAGUCCCGUACGGAACG [U16C A36G G50A], for which the yeast fitness turned out to be 0.594.

As to GUUCCGUUGGCGUAAAGGUAACGCGUCUCCCUCCUAAGGAGAAGACUGCGGGUUCGAGUCCCGCAUGGAACG [U16A U64C C66U], the yeast fitness worked out at 0.68.

Turning to GUUCCGUUGGCGUAACGGUGACGCGUCUUCCUCCUAAGGAGAAGACUGCGGGUUCGAGUCCUGUACGGAACG [U16C A20G C29U C62U], the yeast fitness was not above 0.5.

Regarding GUUCCGUUGGCGUAACGGUAACGCGUCUCCCUCCUAAGGUGAAGACAGCGGGUUCGAGUCCCGUACGGAACG [U16C A40U U47A], the yeast fitness came to 0.532.

For the variant GUUCCGUUGGCGUAACGGUAACGCGUCUCCCUCCUAAGGAGUAGACUGCGGGUUCGAGUCCCCUACGGAACG [U16C A42U G63C], the yeast fitness is not above 0.5.

On to GUUCCGUUGGCGUAACGGUAGCGCGUCUCCCUCCUAAGGGGAAGACUGCGGGUUCGCGUCCCGUACGGAACG [U16C A21G A40G A57C], for which the yeast fitness is not above 0.5.

For the variant GUUCCGUUGGCGUAACGGUAACGCGUCUCCCUCCUGAGGAGAAGACUGCGGGUUCGAGUCCCGUACGGAACG [U16C A36G], the yeast fitness is 1.03.

As to GUUCCGUUGGCGUAACGGUCUCGCGUGUCCCUCCUAAGGAGUAGACUGCGGGUUCGAGUCCCGUACGGAACG [U16C A20C A21U C27G A42U], the yeast fitness is not above 0.5.

For the variant GUUCCGUUGGCGUAAAGGUAACGCGUCGCCCUCCUAAGGAGAAGACGGCGGGUACGAGUCCCGUACGGAACG [U16A U28G U47G U54A], the yeast fitness was 0.56.

In the case of GUUCCGUUGGCGUAACGGUAACGCGUCUCCCUCCUAAGGAGGAGACUGCGGGUUCGAAUCCCGUACGGAACG [U16C A42G G58A], the yeast fitness was found to be 0.52.

For GUUCCGUUGGCGUAACGGUAACGCGUCUCCCUCCUAAGGUGAAGACUGCGGGUUCGCGUCCCGUAUGGAACG [U16C A40U A57C C66U], the yeast fitness is not above 0.5.

In the case of GUUCCGUUGGCGUAACGGUAACGCGUCUCCCUCCUAAGGAGUAGACUGCGGGUUCGAGUCCCGUACGGAACG [U16C A42U], the yeast fitness came out at 0.969.

GUUCCGUUGGCGUAACGGUAACGCGUCUCCCUCCUAAGGAGCAGACUGCGGGUUCGAGUCCCGUACGGAACG [U16C A42C]: the yeast fitness is 0.93.

Turning to GUUCCGUUGGCGUAAAGGUAACGCGUCACCCUCCUAAGGAGAAGACUGCGGGUUCGAGUCCCGUACGGAACG [U16A U28A], the yeast fitness was 0.636.

Consider GUUCCGUUGGCGUAACGGUAGCGCGUCUCCCUCCUAAGGCGUAGAUUGUGAGUUCGAGUCCCGUACGGAGCG [U16C A21G A40C A42U C46U C49U G51A A70G], for which the yeast fitness was not above 0.5.

As to GUUCCGUUGGCGUAACGGUAACGCGUCUCCCUCCUAGGGAGAAGACUGCGGGUUCGAGUCGCGUACGGGACG [U16C A37G C61G A69G], the yeast fitness came out at 0.687.

For GUUCCGUUGGCGUAACGGUAUCGCGUCUCCCUCCUAAGGAGAAGACUGCGGGUUCGAGUCCUGUACGGAACG [U16C A21U C62U], the yeast fitness was not above 0.5.

As for GUUCCGUUGGCGUAACGGUACCGCGUCUCCCUCCUAGGGAGAAGACUGCGGGUCAGAGUCCCGUACGGAACG [U16C A21C A37G U54C C55A], the yeast fitness was not above 0.5.

In the case of GUUCCGUUGGCGUAAAGGUAACGCGUCUCCCUCCUAAGGAGAAGACCGCGGGUUCGAGUCCCGUACGGUACG [U16A U47C A69U], the yeast fitness was determined as 0.91.

For the variant GUUCCGUUGGCGUAACGGUACCGCGUCUCCAUCCUAGGGAGAAGACUGCGGGUUAGAGUCCCGUACGGAACG [U16C A21C C31A A37G C55A], the yeast fitness is not above 0.5.

Take GUUCCGUUGGCGUAACGGUAACGCGUCUCCCUCCUAAGGUGAAGACUGCGGGUUCGAGUCCCGUACGGAUCG [U16C A40U A70U]: the yeast fitness was found to be 0.683.

Take GUUCCGUUGGCGUAAAGGUAACGCGUCUCCCUCCUAAGGAGAAGACUGCGGGGUCGAGUCCGGUACGGAACG [U16A U53G C62G]: the yeast fitness is not above 0.5.

These data come from the RNAGym collection of RNA variant scans (doi:10.1126/science.aae0568).
